Experiment [1] is described as follows: Displacement of [3H]nicotin from nicotinic ACh receptor. The gist of the method:
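Porcine brain membranes (sucrose/K+-phosphate pH 7.0/EDTA homogenate, 100,000 g pellet) incubated with 3H-nicotine and alkaloids (0.5 nM–10 mM) for 40 min at 20°; 1 mM nicotine defines nonspecific binding. Rapid filtration on BSA-presoaked glass fiber filters, saline washes, scintillation counting; triplicates. IC50 = concentration displacing 50% of specific binding.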
Background: Displacement assays read how much labelled ligand stays bound in the presence of the test substance.

Experiment [2] is described as follows: Displacement of [3H]quinuclidinyl benzilate from muscarinic ACh receptor. The gist of the method:
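Porcine brain membranes (500 µg protein; 10 mM K+-phosphate pH 7.0, 1 mM EDTA) incubated with 3H-QNB and alkaloids (0.5 nM–10 mM) for 1 h at 20°; atropine blank for nonspecific binding. Stopped with ice-cold 0.9% NaCl, rapid glass-fiber filtration, three washes, scintillation counting; triplicates. IC50 = concentration displacing 50% of specific binding.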

We go through 13 compounds from ChEMBL document CHEMBL1148066, “Binding of quinolizidine alkaloids to nicotinic and muscarinic acetylcholine receptors” (J Nat Prod, 1994).

Usually IC50 stands for the point on the concentration scale where inhibition reaches its midpoint. A lower IC50 goes with greater potency. As for `CN1C[C@@H]2C[C@H](C1)c1cccc(=O)n1C2`, the values for the IC50 in experiment [1] and in experiment [2] were 0.05 µM and 417 µM, respectively.

Regarding `O=C1[C@H]2C[C@@H](CN3CCCC[C@@H]23)[C@H]2CCCCN12`, the half-inhibitory concentration (IC50) amounted to 155 µM in experiment [1] and 118 µM in experiment [2].

In the case of `O=C1[C@H](O)CC[C@@H]2[C@H]3C[C@@H](CN12)[C@@H]1CCCCN1C3`, the IC50 worked out at 190 µM in experiment [1] and 74 µM in experiment [2].

In the case of `O=C1CCC[C@@H]2[C@H]3C[C@@H](CN12)[C@@H]1C[C@H](O)CCN1C3`, the half-inhibitory concentration (IC50) in experiment [1] is 490 µM; in experiment [2], 140 µM.

Turning to `C=CC[C@H]1NC[C@H]2C[C@@H]1[C@H]1CC(=O)C=CN1C2` [ALBINE], the IC50 in experiment [1] came out at 193 µM; in experiment [2] it was 33 µM.

Regarding `O=c1cccc2n1C[C@H]1C[C@@H]2CN2CCCC[C@H]12` [ANAGYRINE], the results for the concentration for half-maximal inhibition (IC50) in experiment [1] and in experiment [2] were 2100 µM and 132 µM, respectively.

`C=CC[C@@H]1NC[C@@H]2C[C@H]1CN1C(=O)CCC[C@H]21` [ANGUSTIFOLINE]: the IC50 in experiment [1] is over 500 µM; in experiment [2], 25 µM.

Take `O=c1cccc2n1C[C@@H]1CNC[C@H]2C1` [CYTISINICLINE]: the values for the IC50 in experiment [1] and in experiment [2] were 0.14 µM and 400 µM, respectively.

In the case of `O=C1CCC[C@@H]2[C@H]3C[C@@H](CN12)[C@@H]1CCCCN1C3` [LUPANINE], the concentration for half-maximal inhibition (IC50) in experiment [1] came to 5 µM; in experiment [2] it was 114 µM.

In the case of `OC[C@@H]1CCCN2CCCC[C@H]12` [LUPININE], the figures for the IC50 in experiment [1] and in experiment [2] were over 500 µM and 190 µM, respectively.

In the case of `O=C1C=CN2C[C@@H]3C[C@@H](CN4CCCC[C@@H]34)[C@H]2C1` [MULTIFLORINE], the IC50 was over 500 µM in experiment [1] and 47 µM in experiment [2].

As for `C1CCN2C[C@@H]3C[C@@H](CN4CCCC[C@@H]34)[C@H]2C1` [SPARTEINE], the IC50 in experiment [1] was found to be 331 µM; in experiment [2], 21 µM.

As to `C=CCCN1C[C@H]2C[C@@H](C1)[C@H]1CCCC(=O)N1C2` [TETRAHYDRORHOMBIFOLINE], the IC50 in experiment [1] is 310 µM; in experiment [2], 129 µM.
